# In ChEMBL document CHEMBL1926632, “Cytotoxic triterpenoid saponins from Lysimachia clethroides” (J Nat Prod, 2011):
# What was measured:
# Assay type in all cases: functional, cell-based
# HepG2 = experiment: Cytotoxicity against human HepG2 cells by MTT assay
# Outline: (§1)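 MTT read-out following a previously published method. Cell origins: HT-29 colon cancer, HePG2 hepatoma, BGC-823 gastric cancer, A549 lung epithelial, A375 amelanotic melanoma, all human. Paclitaxel served as positive control in the same panel.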
# HT-29 = experiment: Cytotoxicity against human HT-29 cells by MTT assay; outline: as §1
# A549 = experiment: Cytotoxicity against human A549 cells by MTT assay; outline: as §1
# BGC-823 = experiment: Cytotoxicity against human BGC823 cells by MTT assay; outline: as §1
# A-375 = experiment: Cytotoxicity against human A375 cells by MTT assay; outline: as §1
SMILES,IC50 (HepG2),IC50 (HT-29),IC50 (A549),IC50 (BGC-823),IC50 (A-375)
C[C@@H]1O[C@@H](O[C@H]2[C@H](O[C@H]3CO[C@@H](O[C@H]4CC[C@]5(C)[C@H]6CC[C@]78OC[C@@]9(CCC(C)(C)C[C@H]97)[C@H](O)C[C@@]8(C)[C@]6(C)CC[C@H]5C4(C)C)[C@H](O[C@@H]4O[C@H](CO)[C@@H](O)[C@H](O)[C@H]4O)[C@H]3O)O[C@H](CO)[C@@H](O)[C@@H]2O)[C@H](O)[C@H](O)[C@H]1O,0.99 µM,1.96 µM,1.95 µM,2.07 µM,2.13 µM
CC1(C)[C@@H](O[C@@H]2OC[C@H](O[C@@H]3O[C@H](CO)[C@@H](O)[C@H](O)[C@H]3O)[C@H](O)[C@H]2O[C@@H]2O[C@H](CO)[C@@H](O)[C@H](O)[C@H]2O)CC[C@]2(C)[C@H]3CC[C@]45OC[C@@]6(CC[C@](C)(CO)C[C@H]64)[C@H](O)C[C@@]5(C)[C@]3(C)CC[C@@H]12 [ARDISIANOSIDE E],0.75 µM,1.81 µM,2.47 µM,1.14 µM,1.71 µM
C[C@@H]1O[C@@H](O[C@H]2[C@H](O[C@H]3CO[C@@H](O[C@H]4CC[C@]5(C)[C@H]6CC[C@]78OC[C@@]9(CCC(C)(C)C[C@H]97)C(=O)C[C@@]8(C)[C@]6(C)CC[C@H]5C4(C)C)[C@H](O[C@@H]4O[C@H](CO)[C@@H](O)[C@H](O)[C@H]4O)[C@H]3O)O[C@H](CO)[C@@H](O)[C@@H]2O)[C@H](O)[C@H](O)[C@H]1O [CLETHROIDOSIDE C],1.48 µM,1.99 µM,2.62 µM,1.93 µM,1.14 µM
CC1(C)CC[C@]23CO[C@@]4(CC[C@@H]5[C@@]6(C)CC[C@H](O[C@@H]7OC[C@H](O[C@@H]8O[C@H](CO)[C@@H](O)[C@H](O)[C@H]8O[C@@H]8OC[C@@H](O)[C@H](O)[C@H]8O)[C@H](O)[C@H]7O[C@@H]7O[C@H](CO)[C@@H](O)[C@H](O)[C@H]7O)C(C)(C)[C@@H]6CC[C@@]5(C)[C@]4(C)CC2=O)[C@@H]3C1 [CLETHROIDOSIDE D],1.73 µM,1.98 µM,2.36 µM,1.36 µM,1.91 µM
CC(=O)OC[C@H]1O[C@@H](O[C@H]2[C@H](O[C@H]3CC[C@]4(C)[C@H]5CC[C@]67OC[C@@]8(CCC(C)(C)C[C@H]86)[C@H](O)C[C@@]7(C)[C@]5(C)CC[C@H]4C3(C)C)OC[C@H](O[C@@H]3O[C@H](CO)[C@@H](O)[C@H](O)[C@H]3O[C@@H]3O[C@@H](C)[C@H](O)[C@@H](O)[C@H]3O)[C@@H]2O)[C@H](O)[C@@H](O)[C@@H]1O [CLETHROIDOSIDE E],6.26 µM,1.4 µM,> 10 µM,8.05 µM,> 10 µM
CC(=O)O[C@H]1[C@H](OC(C)=O)[C@]23CO[C@@]4(CC[C@@H]5[C@@]6(C)CC[C@H](O[C@@H]7OC[C@H](O[C@@H]8O[C@H](CO)[C@@H](O)[C@H](O)[C@H]8O[C@@H]8OC[C@@H](O)[C@H](O)[C@H]8O)[C@H](O)[C@H]7O[C@@H]7O[C@H](CO)[C@@H](O)[C@H](O)[C@H]7O)C(C)(C)[C@@H]6CC[C@@]5(C)[C@]4(C)C[C@H]2O)[C@@H]3CC1(C)C [CLETHROIDOSIDE F],1.26 µM,2.04 µM,2.28 µM,1.95 µM,2.19 µM
CC1(C)CC[C@]23CO[C@@]4(CC[C@@H]5[C@@]6(C)CC[C@H](O[C@@H]7OC[C@H](O[C@@H]8O[C@H](CO)[C@@H](O)[C@H](O)[C@H]8O[C@@H]8OC[C@@H](O)[C@H](O)[C@H]8O)[C@H](O)[C@H]7O[C@@H]7O[C@H](CO)[C@@H](O)[C@H](O)[C@H]7O)C(C)(C)[C@@H]6CC[C@@]5(C)[C@]4(C)C[C@H]2O)[C@@H]3C1 [LYSIKOKIANOSIDE 1],1 µM,1.96 µM,1.91 µM,1.75 µM,1.94 µM
CC(=O)O[C@H]1C(=O)[C@@]2(C)[C@H]([C@H](OC(=O)c3ccccc3)[C@]3(O)C[C@H](OC(=O)[C@H](O)[C@@H](NC(=O)c4ccccc4)c4ccccc4)C(C)=C1C3(C)C)[C@]1(OC(C)=O)CO[C@@H]1C[C@@H]2O [PACLITAXEL],0.0044 µM,0.00394 µM,0.0449 µM,,0.0049 µM
